Experimental data gathered from unrelated publications.
Lines come from different studies, so protocols differ.
Target: Tyrosine-protein kinase TXK (TXK, Homo sapiens, UniProt P42681)
Sequence (P42681 1-527, as in one of the studies): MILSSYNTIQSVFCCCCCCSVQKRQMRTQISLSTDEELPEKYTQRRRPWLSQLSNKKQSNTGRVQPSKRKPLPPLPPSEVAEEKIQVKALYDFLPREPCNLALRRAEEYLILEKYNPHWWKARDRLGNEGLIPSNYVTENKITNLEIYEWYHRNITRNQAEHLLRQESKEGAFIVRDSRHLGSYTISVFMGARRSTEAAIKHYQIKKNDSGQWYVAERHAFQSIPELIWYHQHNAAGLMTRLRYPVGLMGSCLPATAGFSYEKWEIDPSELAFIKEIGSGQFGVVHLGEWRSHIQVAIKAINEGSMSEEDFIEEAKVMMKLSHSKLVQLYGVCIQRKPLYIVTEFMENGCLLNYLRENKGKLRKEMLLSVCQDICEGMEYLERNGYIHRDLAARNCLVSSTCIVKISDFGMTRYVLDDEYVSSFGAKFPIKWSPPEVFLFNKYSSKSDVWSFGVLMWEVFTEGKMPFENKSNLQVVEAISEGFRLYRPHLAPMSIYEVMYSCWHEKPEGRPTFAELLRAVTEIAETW

For `O=c1[nH]c2ccccc2n1C1CCN(Cc2ccc(-c3[nH]c4cc5ncnc5cc4nc3-c3ccccc3)cc2)CC1`, the remaining activity was 104% (enzyme activity; 0.5 µM).
With `Cc1nn(C)cc1-c1nc2c(N3CCN(Cc4ccc(Cl)cc4)CC3)c(Cl)cnc2[nH]1` the remaining binding was 100% (binding, competition with immobilised ligand; 1 µM).
The remaining binding of `COc1ncccc1-c1cnn2ccc(N3CCN(C(=O)OC(C)C)CC3)nc12` is reported as 74% (binding, competition with immobilised ligand; 1 µM).
The remaining activity of `CC(C)(C)c1cc(C=C(C#N)C#N)cc(Br)c1O` is reported as 108% (enzyme activity, inhibitor; 0.5 µM).
With `Cn1cncc1[C@](O)(COc1ccc(C#N)cc1-c1ccc(OC(F)(F)F)cc1)c1ccc(C#N)cc1` the remaining binding was 87% (binding, competition with immobilised ligand; 1 µM).
`Nc1ncc(-c2nc(N3CCOCC3)nc(N3CCOCC3)n2)c(C(F)F)n1` gave a remaining binding of 56% (binding, competition with immobilised ligand; 10 µM).
For `COc1cc(Nc2ncc(F)c(Nc3ccc4c(n3)NC(=O)C(C)(C)O4)n2)cc(OC)c1OC`, the inhibition was 90% (binding; 10 µM).
`N#CC1(c2ccccn2)CCN(Cc2cc(C(=O)O)c(=O)n3ccccc23)CC1` has a remaining binding of 100% (binding, competition with immobilised ligand; 1 µM).
